In the array DNA melting data of Ke et al. (doi:10.1101/2024.01.08.574731):

Tests used:
[1] = folding enthalpy; higher = less favourable; fluorescence melt of hairpins on a sequencing array, two-state fit; details: sodium 0.088 M
Summary of the method: (§1)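 Two-state fits, bootstrapped, provided melting temperature and folding enthalpy from Cy3 fluorescence normalised to pre-quench Cy3 and to control constructs. Library hairpins with annealed Cy3 and quencher oligos were imaged on a sequenced MiSeq flow cell in 50 mM Na-HEPES pH 8.0, 25 mM NaCl, at 2.5 °C intervals up to 60 °C. Four replicates were combined with inverse-variance weighting. A 9.35 °C upward shift was applied to fitted temperatures to match UV melts.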

[2] = melting temperature; fluorescence melt of hairpins on a sequencing array, two-state fit, raised by 9.35 °C to match UV melts; details: sodium 0.088 M
Summary of the method: as §1

GCTAGGCGAAAGCCCAGC (((.(((....))).))) showed a folding enthalpy [1] of -23.7 kcal/mol and a Tm [2] of 50.7 °C.
In the case of GACCACGGAAACGTGGCC (.(((((....))))).), the folding enthalpy [1] is reported as -13.3 kcal/mol and the Tm [2] is reported as 49.9 °C.
GTGACGGGAAACCATCAC ((((.((....)).)))) showed a folding enthalpy [1] of -32.6 kcal/mol and a Tm [2] of 42.1 °C.
GACATGGGAAACTATGTC (((((.(....).))))) gave a folding enthalpy [1] of -27.6 kcal/mol and a Tm [2] of 44.4 °C.
With GATCAGACGACTGATC ((((((....)))))) the folding enthalpy [1] was -39.2 kcal/mol and the Tm [2] was 47.5 °C.
Sequence GCCAACGAAAGTTCCGGC ((((((....)))..))) has a folding enthalpy [1] of -20.6 kcal/mol and a Tm [2] of 36.3 °C.
GTGAATCCGAAAGGACAC (((..(((....)))))) showed a folding enthalpy [1] of -20.1 kcal/mol and a Tm [2] of 32.8 °C.
GTATGCGAAAGCAACTAC ((((((....)))..))) showed a folding enthalpy [1] of -11.6 kcal/mol and a Tm [2] of 36.2 °C.
For GCGACAACGAAAGTTCGC (((..(((....)))))), the folding enthalpy [1] was -28.6 kcal/mol and the Tm [2] was 49.4 °C.
For GCGAGGGGAAACTCTCGC (((((.(....).))))), the folding enthalpy [1] was -40.3 kcal/mol and the Tm [2] was 58 °C.
For GATCCTGAGAGGATC ((((((...)))))), the folding enthalpy [1] was -31.1 kcal/mol and the Tm [2] was 50.7 °C.
GCTGAAGGAAACTTCGGC ((.((((....)))).)) gave a folding enthalpy [1] of -49.4 kcal/mol and a Tm [2] of 51.3 °C.
GGCTACGAAAGTAGAGCC ((((((....)))..))) showed a folding enthalpy [1] of -20 kcal/mol and a Tm [2] of 49.5 °C.
Sequence GATGACGAAAGTCAAATC ((((((....)))..))) has a folding enthalpy [1] of -11.8 kcal/mol and a Tm [2] of 34.6 °C.
Sequence GCAGTAGGAAACTGCTGC ((((.((....)).)))) has a folding enthalpy [1] of -31 kcal/mol and a Tm [2] of 57 °C.
GATCTTGACGAAGATC ((((((....)))))) gave a folding enthalpy [1] of -26.5 kcal/mol and a Tm [2] of 46.1 °C.
Sequence GATCACGCCTGTGATC ((((((....)))))) has a folding enthalpy [1] of -49.5 kcal/mol and a Tm [2] of 59.4 °C.
In the case of GGTGCCGCGAAAGCGACC (((..(((....)))))), the folding enthalpy [1] is reported as -9.79 kcal/mol and the Tm [2] is reported as 45.6 °C.
Sequence GCGGGAGGAAACCCCCGC (((((.(....).))))) has a folding enthalpy [1] of -37.9 kcal/mol and a Tm [2] of 60.2 °C.
Sequence GCATGCCGAAAGGCTGC (((.(((....)))))) has a folding enthalpy [1] of -21.6 kcal/mol and a Tm [2] of 65.7 °C.
For GCGACGGATCGC ((((....)))), the folding enthalpy [1] was -14.9 kcal/mol and the Tm [2] was 46.8 °C.
GTAAACGAAAGTTGCTAC ((((((....)))..))) showed a folding enthalpy [1] of -9.49 kcal/mol and a Tm [2] of 29 °C.
GTTCGCGAAAGCGACAAC ((((((....)))..))) showed a folding enthalpy [1] of -7.58 kcal/mol and a Tm [2] of 34.8 °C.
GAAATTGGAAACAGTTTC ((((.((....)).)))) gave a folding enthalpy [1] of -26.4 kcal/mol and a Tm [2] of 34.2 °C.
Sequence GTGGTCGAAAGACCCCAC ((((((....)))..))) has a folding enthalpy [1] of -9.79 kcal/mol and a Tm [2] of 38 °C.
GAACTCACGAAAGTGTTC (((..(((....)))))) showed a folding enthalpy [1] of -14.3 kcal/mol and a Tm [2] of 29.2 °C.
With CGAAGACGGAAACGTTCG (((..(((....)))))) the folding enthalpy [1] was -13.8 kcal/mol and the Tm [2] was 39 °C.
Work on GCCATTGCGAAAGCAGGC (((..(((....)))))) yielded a folding enthalpy [1] of -19.1 kcal/mol and a Tm [2] of 51.4 °C.
For GGACACCGAAAGGTATCC (((.(((....))).))), the folding enthalpy [1] was -30.4 kcal/mol and the Tm [2] was 47.5 °C.
For GATCGAATATTCGATC ((((((....)))))), the folding enthalpy [1] was -44.5 kcal/mol and the Tm [2] was 53.3 °C.
Sequence GCAAACGAAAGTTAGTGC ((((((....)))..))) has a folding enthalpy [1] of -19.7 kcal/mol and a Tm [2] of 32.9 °C.
In the case of GGGGTCGAAAGACAGCCC ((((((....)))..))), the folding enthalpy [1] is reported as -16.6 kcal/mol and the Tm [2] is reported as 46.2 °C.
Work on GGGATTGGAAACAGTCTC (.((.((....)).)).) yielded a folding enthalpy [1] of -13 kcal/mol and a Tm [2] of 27.7 °C.
In the case of GATCCTAGTAGGATC ((((((...)))))), the folding enthalpy [1] is reported as -34.1 kcal/mol and the Tm [2] is reported as 52.4 °C.
With GTGAACACGAAAGTGCAC (((..(((....)))))) the folding enthalpy [1] was -14.1 kcal/mol and the Tm [2] was 41.2 °C.
GATCATTGACATGATC ((((((....)))))) showed a folding enthalpy [1] of -24.1 kcal/mol and a Tm [2] of 43.6 °C.
In the case of GATCCGTTCCCGGATC ((((((....)))))), the folding enthalpy [1] is reported as -43.4 kcal/mol and the Tm [2] is reported as 55.7 °C.
Work on GACAACCGAAAGGTAGTC (((.(((....))).))) yielded a folding enthalpy [1] of -33 kcal/mol and a Tm [2] of 51.3 °C.
Work on GGAGTCCGAAAGGATCC (((.(((....)))))) yielded a folding enthalpy [1] of -21.6 kcal/mol and a Tm [2] of 47.8 °C.
In the case of GATAATGGAAACGTTATC (((((.(....).))))), the folding enthalpy [1] is reported as -29.4 kcal/mol and the Tm [2] is reported as 34.6 °C.
With GATCCACAAATGGATC ((((((....)))))) the folding enthalpy [1] was -32.9 kcal/mol and the Tm [2] was 47.5 °C.
In the case of GGGCTCCGAAAGGACCC (((.(((....)))))), the folding enthalpy [1] is reported as -30.1 kcal/mol and the Tm [2] is reported as 57.4 °C.
GGCTGAGCGAAAGCTGCC (((..(((....)))))) gave a folding enthalpy [1] of -20 kcal/mol and a Tm [2] of 51.6 °C.
GTAACGAAAGTTAC (((((....))))) showed a folding enthalpy [1] of -26.1 kcal/mol and a Tm [2] of 55 °C.
GAACCGCGAAAGCGTTTC (((.(((....))).))) showed a folding enthalpy [1] of -20.5 kcal/mol and a Tm [2] of 42.3 °C.
For GATCAGTCCCTGATC ((((((...)))))), the folding enthalpy [1] was -46.5 kcal/mol and the Tm [2] was 50.3 °C.
With GCGTTTACGAAAGTACGC (((..(((....)))))) the folding enthalpy [1] was -24.4 kcal/mol and the Tm [2] was 47.9 °C.
For GTATGGTCGAAAGACTAC (((..(((....)))))), the folding enthalpy [1] was -15.5 kcal/mol and the Tm [2] was 27.9 °C.
GATCTCCCCGGAGATC ((((((....)))))) gave a folding enthalpy [1] of -35.1 kcal/mol and a Tm [2] of 57.6 °C.
For GCTGGGCGAAAGCTTAGC (((..((....))..))), the folding enthalpy [1] was -23 kcal/mol and the Tm [2] was 50.5 °C.
With GATCTGCGTACAGATC ((((((....)))))) the folding enthalpy [1] was -36.4 kcal/mol and the Tm [2] was 53.9 °C.
Sequence GCGGGGTGCCGC ((((....)))) has a folding enthalpy [1] of -26.3 kcal/mol and a Tm [2] of 61.2 °C.
GTTCCACGAAAGTGAAAC (((.(((....))).))) showed a folding enthalpy [1] of -25.2 kcal/mol and a Tm [2] of 43.4 °C.
GGTACCACGAAAGTGACC (((..(((....)))))) gave a folding enthalpy [1] of -13.4 kcal/mol and a Tm [2] of 30.1 °C.
Sequence GATCACGGGAGTGATC ((((((....)))))) has a folding enthalpy [1] of -37.6 kcal/mol and a Tm [2] of 68.5 °C.
In the case of GATCCCTATCGGGATC ((((((....)))))), the folding enthalpy [1] is reported as -38 kcal/mol and the Tm [2] is reported as 60.2 °C.
Sequence GCGTCCGAAAGGACACGC ((((((....)))..))) has a folding enthalpy [1] of -14.6 kcal/mol and a Tm [2] of 60 °C.
With GCTCCGGGAAACCGGAAC (.(((((....))))).) the folding enthalpy [1] was -12.4 kcal/mol and the Tm [2] was 43.2 °C.
Work on GAAGGGGGAAACCCCTTC (((((((....))))))) yielded a folding enthalpy [1] of -37 kcal/mol and a Tm [2] of 61.5 °C.
For GGCTGTGGAAACGCAGTC (.(((.(....).))).), the folding enthalpy [1] was -23.4 kcal/mol and the Tm [2] was 42.4 °C.
For GCGGGACCGAAAGGTCGC (((..(((....)))))), the folding enthalpy [1] was -11.5 kcal/mol and the Tm [2] was 56.3 °C.
For GTGTTCGAAAGAAAACAC ((((((....)))..))), the folding enthalpy [1] was -22.6 kcal/mol and the Tm [2] was 38.2 °C.
In the case of GATCCTTATAAGGATC ((((((....)))))), the folding enthalpy [1] is reported as -36 kcal/mol and the Tm [2] is reported as 53.9 °C.
GACGACCGAAAGGTTGTC (((.(((....))).))) gave a folding enthalpy [1] of -42.3 kcal/mol and a Tm [2] of 63.4 °C.
Work on GCCAGGGCGAAAGCCGGC (((..(((....)))))) yielded a folding enthalpy [1] of -17.1 kcal/mol and a Tm [2] of 63.3 °C.
In the case of GAAGCAGAAATGCTTC ((((((....)))))), the folding enthalpy [1] is reported as -35.3 kcal/mol and the Tm [2] is reported as 54.5 °C.
GATCCGCTCTCGGATC ((((((....)))))) gave a folding enthalpy [1] of -33.8 kcal/mol and a Tm [2] of 60 °C.
With GGTTGTGGAAACACAATC (.(((((....))))).) the folding enthalpy [1] was -29.7 kcal/mol and the Tm [2] was 47.9 °C.
Work on GTTCCCGGAAACGGGAGC (.(((((....))))).) yielded a folding enthalpy [1] of -26 kcal/mol and a Tm [2] of 54.2 °C.
